Results: PMC5553891 (Neurochemistry international, 2013)
Like-named read-outs stand apart in the source and are kept apart here. Blank lines part the entries; values can stand above or below the compound they belong to.

Experiments:
dSERT [1] = molecular target: T1, dSERT (Drosophila melanogaster, UniProt P51905); experiment: two-electrode voltage clamp of 5-HT-induced current in Xenopus oocytes; assay type: cell-based; details: 10 μM 5-HT, ND96, −50 mV, room temperature
T1 sequence (P51905 1-622): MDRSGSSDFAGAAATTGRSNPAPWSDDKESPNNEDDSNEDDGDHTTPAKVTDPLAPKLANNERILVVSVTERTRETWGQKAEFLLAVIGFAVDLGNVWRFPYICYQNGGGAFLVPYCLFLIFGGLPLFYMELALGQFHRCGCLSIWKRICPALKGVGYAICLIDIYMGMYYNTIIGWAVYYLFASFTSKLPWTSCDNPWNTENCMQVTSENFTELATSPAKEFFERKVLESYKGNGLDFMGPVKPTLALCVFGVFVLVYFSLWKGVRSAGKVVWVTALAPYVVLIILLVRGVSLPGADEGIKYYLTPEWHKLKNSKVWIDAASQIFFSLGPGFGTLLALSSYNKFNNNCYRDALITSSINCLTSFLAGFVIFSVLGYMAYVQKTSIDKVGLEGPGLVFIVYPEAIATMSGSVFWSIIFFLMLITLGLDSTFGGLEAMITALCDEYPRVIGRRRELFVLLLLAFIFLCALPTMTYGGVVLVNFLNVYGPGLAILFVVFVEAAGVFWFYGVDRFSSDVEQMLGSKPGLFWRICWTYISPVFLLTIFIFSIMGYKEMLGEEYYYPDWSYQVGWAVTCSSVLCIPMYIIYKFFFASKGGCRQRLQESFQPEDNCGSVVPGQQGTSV

dSERT [2] = molecular target: T1, dSERT; experiment: inhibition of [3H]5-HT uptake in Xenopus oocytes; assay type: cell-based
In short: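 Xenopus oocytes: defolliculated in collagenase A, kept at 18°C in supplemented ND96, injected with 50 ng dSERT cRNA, used 2–4 days later. Uptake ran 20 min in ND96 with 200 nM [3H]5-HT plus increasing competitor. Stopped by removal and six ND96 washes; SDS-solubilised at 60°C, 2 h; scintillation counted. Uninjected same-batch oocytes subtracted; normalised to no-drug control; one-site competition fit.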

[3] = read-out: Ki (μM ± SEM) / dSERT, 200 nM [3H]5-HT, 20 min, ND96

Structure (SMILES): CCN(CC)Cc1cc(Nc2ccnc3cc(Cl)ccc23)ccc1O [Amodiaquin]
- % inhibition of I5HT at 100 μM (dSERT [1]): amodiaquin, which did not impact 5-HT uptake, was as affective as quinine

Structure (SMILES): CCN(CC)CCCC(C)Nc1ccnc2cc(Cl)ccc12 (stereo not shown) [Chloroquine]
- % inhibition of I5HT at 100 μM (dSERT [1]): quinidine > cinchonine > quinacrine > chloroquine > quinine = amodiaquin = cinchonidine

Structure (SMILES): C=C[C@H]1CN2CC[C@H]1C[C@H]2[C@H](O)c1ccnc2ccccc12 [Cinchonidine]
- Ki (dSERT [2]; [3]): 330 ± 19 µM

Structure (SMILES): C=C[C@H]1C[N@@]2CC[C@H]1C[C@@H]2[C@@H](O)c1ccnc2ccccc12 [Cinchonine]
- Ki (dSERT [2]; [3]): 6.4 ± 0.05 µM

- Ki (dSERT [2]): 1.8 ± 0.11 µM
Structure (SMILES): C=C[C@H]1C[N@@]2CC[C@H]1C[C@@H]2[C@@H](O)c1ccnc2ccc(OC)cc12 [Quinidine]

- Ki (dSERT [2]): 102 ± 24 µM
Structure (SMILES): C=C[C@H]1C[N@@]2CC[C@H]1C[C@H]2[C@H](O)c1ccnc2ccc(OC)cc12 [Quinine]

Structure (SMILES): CCN(CC)CCCC(C)Nc1c2ccc(Cl)cc2nc2ccc(OC)cc12 (stereo not shown) [quinacrine]
- % inhibition of I5HT at 100 μM (dSERT [1]): quinidine > cinchonine > quinacrine > chloroquine > quinine = amodiaquin = cinchonidine
